How the values were obtained:
BT-549 = assay: Growth inhibition of human BT549 cells after 48 hrs by SRB assay; format: functional
SK-BR-3 [1] = assay: Cell cycle arrest in human SK-BR-3 cells assessed as accumulation at G1 phase at 0.50 uM after 18 hrs using propidium iodide staining by FACS analysis; format: functional
Summary of the method: (§1)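 SKBR-3 cells in RPMI1640 with 10% heat-inactivated FBS at 37 °C and 5% CO₂ were treated for the stated times. Cells were fixed overnight in 70% EtOH at −20 °C, then stained with propidium iodide buffer (38 mM sodium citrate pH 7.5, 69 µM PI, 120 µg/mL RNase A) for 15 min at room temperature in the dark. Up to 1×10⁴ gated cells were analyzed by flow cytometry, giving percent distribution per phase.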

ACHN = assay: Growth inhibition of human ACHN cells after 48 hrs by SRB assay; format: functional
SK-BR-3 [2] = assay: Cell cycle arrest in human SK-BR-3 cells assessed as accumulation at G2/M phase at 0.25 uM after 3 hrs using propidium iodide staining by FACS analysis; format: functional; summary of the method: as §1
SN12C = assay: Growth inhibition of human SN12C cells after 48 hrs by SRB assay; format: functional
OVCAR-3 = assay: Growth inhibition of human OVCAR3 cells after 48 hrs by SRB assay; format: functional
NCI-H522 = assay: Growth inhibition of human NCI-H522 cells after 48 hrs by SRB assay; format: functional
SK-BR-3 [3] = assay: Cell cycle arrest in human SK-BR-3 cells assessed as accumulation at S phase at 0.25 uM after 12 hrs using propidium iodide staining by FACS analysis; format: functional
SK-BR-3 [4] = assay: Cell cycle arrest in human SK-BR-3 cells assessed as accumulation at G1 phase at 0.50 uM after 6 hrs using propidium iodide staining by FACS analysis; format: functional; summary of the method: as §1
Mus musculus [5] = assay: Acute toxicity in nude mouse assessed as body weight loss at 100 to 400 mg/kg administered as single dose measured after 2 weeks; format: organism-based; design: dose 100-400 mg/kg; conditions: in vivo, 336 h
MOLT-4 = assay: Growth inhibition of human MOLT4 cells after 48 hrs by SRB assay; format: functional
SK-BR-3 [6] = assay: Cell cycle arrest in human SK-BR-3 cells assessed as accumulation at S phase at 0.25 uM after 3 hrs using propidium iodide staining by FACS analysis; format: functional
SK-BR-3 [7] = assay: Cell cycle arrest in human SK-BR-3 cells assessed as accumulation at G2/M phase at 0.25 uM after 12 hrs using propidium iodide staining by FACS analysis; format: functional; summary of the method: as §1
SK-BR-3 [8] = assay: Cell cycle arrest in human SK-BR-3 cells assessed as accumulation at S phase at 0.25 uM after 18 hrs using propidium iodide staining by FACS analysis; format: functional
Mus musculus [9] = assay: Toxicity in BALB/c athymic nu/nu mouse xenografted with human HT-29 cells assessed as effect on body weight at 5 mg/kg/day, ip administered 5 times per week for 3 weeks; format: organism-based; design: route intraperitoneal; conditions: in vivo, 504 h
Summary of the method: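 BALB/c nu/nu mice, three per group, each inoculated s.c. with HT29 cells in Matrigel at two sites. Dosing began once tumors reached about 200 mm³: 5 mg/kg/d i.p., five times weekly for three weeks, in sesame oil with 1% DMSO. Controls received vehicle only. Body weight was recorded weekly.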

[10] = Cmax in Sprague-Dawley rat plasma at 20 mg/kg, ip; format: ADME, organism-based; design: dose 20 mg/kg, route intraperitoneal
Summary of the method: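 Male Sprague–Dawley rats (300–350 g, n=3), fasted overnight, received one i.p. dose in PBS with 0.1% Tween80 and 20% DMSO. Blood (150 µL) was drawn from saphenous and femoral veins into heparinized tubes at 0–24 h, and plasma was stored at –20 °C. Samples underwent tert-butyl methyl ether/n-hexane extraction, then C18 isocratic LC-MS/MS in MRM mode with an internal standard; the method was validated over 0.1–100 ng/mL.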

SK-BR-3 [11] = assay: Cell cycle arrest in human SK-BR-3 cells assessed as accumulation at S phase at 0.25 uM after 6 hrs using propidium iodide staining by FACS analysis; format: functional
OVCAR-4 = assay: Growth inhibition of human OVCAR4 cells after 48 hrs by SRB assay; format: functional
SK-BR-3 [12] = assay: Cell cycle arrest in human SK-BR-3 cells assessed as accumulation at G1 phase at 0.25 uM after 3 hrs using propidium iodide staining by FACS analysis; format: functional; summary of the method: as §1
SK-BR-3 [13] = assay: Cell cycle arrest in human SK-BR-3 cells assessed as accumulation at G1 phase at 0.10 uM after 6 hrs using propidium iodide staining by FACS analysis; format: functional; summary of the method: as §1
A549 = assay: Growth inhibition of human A549 cells after 48 hrs by SRB assay; format: functional
SK-BR-3 [14] = assay: Cell cycle arrest in human SK-BR-3 cells assessed as accumulation at G2/M phase at 5 uM after 3 hrs using propidium iodide staining by FACS analysis; format: functional; summary of the method: as §1
LOX IMVI = assay: Growth inhibition of human LOXIMVI cells after 48 hrs by SRB assay; format: functional
SK-BR-3 [15] = assay: Cell cycle arrest in human SK-BR-3 cells assessed as accumulation at G2/M phase at 0.10 uM after 24 hrs using propidium iodide staining by FACS analysis; format: functional; summary of the method: as §1
SK-BR-3 [16] = assay: Cell cycle arrest in human SK-BR-3 cells assessed as accumulation at Sub-G1 phase at 0.25 uM after 6 hrs using propidium iodide staining by FACS analysis; format: functional
SK-BR-3 [17] = assay: Cell cycle arrest in human SK-BR-3 cells assessed as accumulation at Sub-G1 phase at 5 uM after 24 hrs using propidium iodide staining by FACS analysis; format: functional
SK-BR-3 [18] = assay: Cell cycle arrest in human SK-BR-3 cells assessed as accumulation at S phase at 0.50 uM after 3 hrs using propidium iodide staining by FACS analysis; format: functional
SK-BR-3 [19] = assay: Cell cycle arrest in human SK-BR-3 cells assessed as accumulation at Sub-G1 phase at 5 uM after 6 hrs using propidium iodide staining by FACS analysis; format: functional
SK-BR-3 [20] = assay: Cell cycle arrest in human SK-BR-3 cells assessed as accumulation at G1 phase at 5 uM after 24 hrs using propidium iodide staining by FACS analysis; format: functional; summary of the method: as §1
SK-BR-3 [21] = assay: Cell cycle arrest in human SK-BR-3 cells assessed as accumulation at G1 phase at 0.25 uM after 18 hrs using propidium iodide staining by FACS analysis; format: functional; summary of the method: as §1
HOP-62 = assay: Growth inhibition of human HOP62 cells after 48 hrs by SRB assay; format: functional
[22] = read-out: LC50 (the source's name)

Cc1ccc(C)c(COc2cc(NC(=O)c3ccc4c(c3)OCO4)ccc2N(C)S(C)(=O)=O)c1
growth inhibition (GI) (BT-549): Dose-dependent effect | GI50 (BT-549; BT-549, 48 h): 656 nM | TGI (BT-549; BT-549, 48 h): > 100000 nM | CC50 (BT-549; BT-549, 48 h, read-out: LC50 (the source's name)): > 100000 nM | Activity (SK-BR-3 [1]): 61.19% | GI50 (ACHN): 687 nM | TGI (ACHN): > 100000 nM | growth inhibition (GI) (ACHN): Dose-dependent effect | CC50 (ACHN; [22]): > 100000 nM | Activity (SK-BR-3 [2]): 10.77% | GI50 (SN12C): 472 nM | TGI (SN12C): > 100000 nM | growth inhibition (GI) (SN12C): Dose-dependent effect | CC50 (SN12C; [22]): > 100000 nM | growth inhibition (GI) (OVCAR-3): Dose-dependent effect | TGI (OVCAR-3; OVCAR-3, 48 h): 166 nM | growth inhibition (GI) (NCI-H522): Dose-dependent effect | GI50 (NCI-H522; NCI-H522, 48 h): 33.5 nM | TGI (NCI-H522; NCI-H522, 48 h): 240 nM | CC50 (NCI-H522; NCI-H522, 48 h, read-out: LC50 (the source's name)): > 100000 nM | Activity (SK-BR-3 [3]): 6.14% | Activity (SK-BR-3 [4]): 67.1% | Activity (Mus musculus [5]): Non-toxic | growth inhibition (GI) (MOLT-4): Dose-dependent effect | GI50 (MOLT-4; MOLT-4, 48 h): 163 nM | TGI (MOLT-4; MOLT-4, 48 h): > 100000 nM | CC50 (MOLT-4; MOLT-4, 48 h, read-out: LC50 (the source's name)): > 100000 nM | Activity (SK-BR-3 [6]): 16.34% | Activity (SK-BR-3 [7]): 13.35% | Activity (SK-BR-3 [8]): 6.81% | Activity (Mus musculus [9]): Non-toxic | Cmax [10]: 1500 ng/mL | Activity (SK-BR-3 [11]): 14.95% | growth inhibition (GI) (OVCAR-4): Dose-dependent effect | TGI (OVCAR-4; OVCAR-4, 48 h): > 100000 nM | CC50 (OVCAR-4; OVCAR-4, 48 h, read-out: LC50 (the source's name)): > 100000 nM | Activity (SK-BR-3 [12]): 69.63% | Activity (SK-BR-3 [13]): 71.43% | growth inhibition (GI) (A549): Dose-dependent effect | GI50 (A549; A549, 48 h): 278 nM | TGI (A549; A549, 48 h): 13600 nM | CC50 (A549; A549, 48 h, read-out: LC50 (the source's name)): > 100000 nM | Activity (SK-BR-3 [14]): 11.57% | GI50 (LOX IMVI): 66.6 nM | TGI (LOX IMVI): > 100000 nM | growth inhibition (GI) (LOX IMVI): Dose-dependent effect | CC50 (LOX IMVI; [22]): > 100000 nM | Activity (SK-BR-3 [15]): 11.23% | Activity (SK-BR-3 [16]): 3.49% | Activity (SK-BR-3 [17]): 27.62% | Activity (SK-BR-3 [18]): 17.76% | Activity (SK-BR-3 [19]): 3.42% | Activity (SK-BR-3 [20]): 31.87% | Activity (SK-BR-3 [21]): 73.42% | growth inhibition (GI) (HOP-62): Dose-dependent effect | GI50 (HOP-62; HOP-62, 48 h): 329 nM | TGI (HOP-62; HOP-62, 48 h): > 100000 nM | CC50 (HOP-62; HOP-62, 48 h, read-out: LC50 (the source's name)): > 100000 nM
